Results as given in ChEMBL document CHEMBL4308830, “Design, Synthesis, and Characterization of 4-Undecylpiperidine-2-carboxamides as Positive Allosteric Modulators of the Serotonin (5-HT) 5-HT2C Receptor” (J Med Chem, 2018).
Calls of active or inactive are those of the source. The rule behind the calls is not given here.

Experiments:
[1] = target: T1, 5-hydroxytryptamine receptor 2C (Homo sapiens) (UniProt P28335); experiment: Positive allosteric modulation of human 5-HT2CR expressed in CHO cells assessed as 5-HT-induced intracellular calcium release at 1 nM preincubated for 15 mins followed by 5-HT addition by calcium-4 dye based FLIPR assay (reference value: 100%); assay type: functional, cell-based
T1 sequence (whole entry): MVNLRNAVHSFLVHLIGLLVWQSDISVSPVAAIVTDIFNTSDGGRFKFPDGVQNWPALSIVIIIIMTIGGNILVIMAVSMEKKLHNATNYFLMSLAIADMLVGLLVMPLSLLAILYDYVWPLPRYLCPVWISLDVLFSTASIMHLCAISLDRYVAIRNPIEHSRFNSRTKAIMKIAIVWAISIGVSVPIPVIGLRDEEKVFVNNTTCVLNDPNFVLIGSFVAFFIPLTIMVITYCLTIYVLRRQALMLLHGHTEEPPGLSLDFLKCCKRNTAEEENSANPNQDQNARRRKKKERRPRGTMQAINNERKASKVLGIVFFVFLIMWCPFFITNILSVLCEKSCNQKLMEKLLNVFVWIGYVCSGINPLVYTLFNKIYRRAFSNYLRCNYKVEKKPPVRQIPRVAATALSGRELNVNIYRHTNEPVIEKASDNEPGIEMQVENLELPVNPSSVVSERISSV
How it was run: (§1)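 CHO cells stably expressing human unedited INI 5-HT2CR were plated, serum-starved 3 h, then loaded with Calcium 4 dye plus 2.5 mM probenecid (60 min 37 °C, then 15 min RT). Compound (1 nM) was added; the read after this addition gave intrinsic agonism. 5-HT (10 pM–10 μM) followed 15 min later. FLIPR-TETRA: 10 s baseline, 1 s reads for 120 s after compound and 360 s after 5-HT. Emax came from 4-parameter fits, ≥3 biological replicates in triplicate.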

[2] = target: T1, 5-hydroxytryptamine receptor 2C (Homo sapiens); experiment: Intrinsic agonist activity at human 5-HT2CR expressed in CHO cells assessed as induction of intracellular calcium release at 1 nM incubated for 15 mins measured every 1 sec for 120 secs by calcium-4 dye based FLIPR assay; assay type: functional, cell-based; how it was run: as §1
CHO = experiment: Cytotoxicity against CHO cells at 0.1 to 1000 nM after 1 hrs by LDH release assay; assay type: cell-based, Cricetulus griseus; conditions: chinese hamster, 1 µM
How it was run: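 Lactate dehydrogenase release assay for cytotoxicity, compounds tested at 0.1 nM and 1 μM.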

SMILES	Emax [1]	Activity [2]	Activity (CHO)
CCCCCCCCCCC[C@@H]1CCN[C@H](C(=O)NC(CO)CO)C1 (relative stereo)	108%	inactive	Non-Toxic
CCCCCCCCCCC[C@@H]1CCN[C@H](C(=O)N[C@@H](Cc2cc3ccccc3[nH]2)C(=O)OC)C1	102%	inactive	–
CCCCCCCCCCC[C@@H]1CCN[C@H](C(=O)N[C@H](CO)[C@H](O)c2ccccc2)C1	85.1%	inactive	Non-Toxic
O=C(N[C@H](CO)[C@H](O)c1ccccc1)[C@H]1C[C@@H](C2CCCCC2)CCN1	104%	inactive	Non-Toxic
CCCCCCCCCCC[C@@H]1CCN[C@H](C(=O)N[C@H](C(=O)OC)[C@H](C)O)C1	102%	inactive	–
CCCCCCCCCCC[C@@H]1CCN[C@H](C(=O)NCCN2CCOCC2)C1 (relative stereo)	107%	inactive	–
CC1CCC(CC[C@H]2CCN[C@@H](C(=O)N[C@@H](CO)[C@@H](O)c3ccccc3)C2)CC1 (stereo partly drawn)	116%	inactive	–
CCCCCCCCCCC[C@@H]1CCN[C@H](C(=O)N[C@@H](CO)[C@H](C)O)C1	112%	inactive	–
CCCCCCCCCCC[C@@H]1CCN[C@H](C(=O)NC[C@H](O)CCl)C1	114%	inactive	Non-Toxic
O=C(N[C@H](CO)[C@H](O)c1ccccc1)[C@@H]1C[C@H](C2CCCCC2)CCN1	105%	inactive	Non-Toxic
O=C(N[C@H](CO)[C@H](O)c1ccccc1)[C@@H]1C[C@H](CCC2CCCCC2)CCN1	96%	inactive	–
CCCCCCCCCCC[C@H]1CCN[C@@H](C(=O)N[C@H](CO)[C@H](O)c2ccccc2)C1	93.9%	inactive	–

Continued, in another order:

Emax [1]	Activity [2]	SMILES	Activity (CHO)
102%	inactive	CCCCCCCCCCC[C@H]1CCN[C@@H](C(=O)N[C@@H](CO)[C@@H](O)c2ccccc2)C1	–
111%	inactive	CCCCCCCCCCC[C@@H]1CCN[C@H](C(=O)N[C@H](CO)[C@@H](C)O)C1	–
109%	inactive	CCCCCCCCCCC[C@@H]1CCN[C@H](C(=O)N[C@@H](CO)[C@@H](O)c2ccccc2)C1	–
99.6%	inactive	CCCCCCCCCCC[C@@H]1CCN[C@H](C(=O)N[C@@H](CO)C(=O)OC)C1	–
106%	inactive	CCCCCCCCCCC[C@@H]1CCN[C@H](C(=O)NC[C@@H](O)CO)C1	–
114%	inactive	CCCCCCCCCCC[C@@H]1CCN[C@H](C(=O)NC[C@H](O)CO)C1	–
109%	inactive	CCCCCCCCCCC[C@@H]1CCN[C@H](C(=O)O)C1 (relative stereo)	–
89.6%	inactive	O=C(N[C@H](CO)[C@H](O)c1ccccc1)[C@H]1C[C@@H](CCC2CCCCC2)CCN1	Non-Toxic
104%	inactive	CCCCCCCCCCC[C@@H]1CCN[C@H](C(=O)N[C@@H](Cc2ccc(O)cc2)C(=O)OC)C1	–
107%	inactive	CC1CCC(CC[C@@H]2CCN[C@H](C(=O)N[C@@H](CO)[C@@H](O)c3ccccc3)C2)CC1 (stereo partly drawn)	–
108%	inactive	CCCCCCCCCCC[C@@H]1CCN[C@H](C(=O)NCCO)C1 (relative stereo)	Non-Toxic
